In ChEMBL document CHEMBL2034880, “Synthesis and biological evaluation of pyrimidine-based dual inhibitors of human epidermal growth factor receptor 1 (HER-1) and HER-2 tyrosine kinases” (J Med Chem, 2012):
One block for each molecule: values may come before it.

Experiments:
[1] = molecular target: Receptor tyrosine-protein kinase erbB-2 (Homo sapiens, UniProt P04626); test: Inhibition of HER2 preincubated for 10 mins followed by incubation for 30 mins by fluorescence polarization assay
SK-BR-3 = test: Cytotoxicity against human SKBR3 cells overexpressing HER-2 gene after 72 hrs by SRB assay; type: functional, cell-based; details: SK-BR-3, 72 h
Outline: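 A431 and SK-Br3 cells grown in DMEM (4.5 g/L glucose, 1.5 g/L sodium bicarbonate) with 10% FBS at 37 °C, humidified 5% CO2. Proliferation/growth inhibition IC50 values are means of three independent experiments, each run in duplicate.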

[2] = molecular target: Mast/stem cell growth factor receptor Kit (Homo sapiens, UniProt P10721); test: Inhibition of cKIT
[3] = molecular target: Receptor-type tyrosine-protein kinase FLT3 (Homo sapiens, UniProt P36888); test: Inhibition of Flt3
[4] = molecular target: Tyrosine-protein kinase SYK (Homo sapiens, UniProt P43405); test: Inhibition of Syk
[5] = Cytotoxicity against human MDA-MB-175 cells expressing Src, Ret and low HER-2 after 72 hrs by SRB assay; type: functional, cell-based
Outline: (§1)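 Culture conditions: MDA-MB-361 and MDA-MB-453 grown in L-15 without CO2. NCI-N87, NCI-H1781 and NCI-H1975 grown in RPMI with 1 mM sodium pyruvate under 5% CO2. JIMT-1 grown in DMEM (4.5 g/L glucose) under 5% CO2. MDA-MB-175 grown in L-15 without CO2. All media contained 10% FBS and 1% penicillin-streptomycin, 37 °C. Growth inhibition/GI50 read-out was run per a cited earlier protocol.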

[6] = molecular target: Tyrosine-protein kinase ABL1 (Homo sapiens, UniProt P00519); test: Inhibition of Abl
[7] = molecular target: 5'-AMP-activated protein kinase catalytic subunit alpha-1 (Homo sapiens, UniProt Q13131); test: Inhibition of AMPKalpha1
[8] = molecular target: Serine/threonine-protein kinase STK11 (Homo sapiens, UniProt Q15831); test: Inhibition of LKB1
[9] = molecular target: Vascular endothelial growth factor receptor 1 (Homo sapiens, UniProt P17948); test: Inhibition of Flt1
Insulin receptor = Insulin receptor (Homo sapiens, UniProt P06213); test: Inhibition of IR
[10] = molecular target: Tyrosine-protein kinase JAK2 (Homo sapiens, UniProt O60674); test: Inhibition of JAK2
MDA-MB-453 = test: Cytotoxicity against PTEN-deficient human MDA-MB-453 cells expressing HER-2, and PIK3CA mutant after 72 hrs by SRB assay; type: functional, cell-based; details: MDA-MB-453, 72 h; outline: as §1
[11] = molecular target: Cyclin-dependent kinase 1/cyclin B1 (Homo sapiens, UniProt P06493); test: Inhibition of CDK1/cyclin B; type: protein-complex assay
[12] = molecular target: Platelet-derived growth factor receptor alpha (Homo sapiens, UniProt P16234); test: Inhibition of PDGFRalpha
[13] = molecular target: Dual specificity mitogen-activated protein kinase kinase 1 (Homo sapiens, UniProt Q02750); test: Inhibition of MEK1
[14] = molecular target: Receptor tyrosine-protein kinase erbB-4 (Homo sapiens, UniProt Q15303); test: Inhibition of HER4 preincubated for 10 mins followed by incubation for 30 mins by fluorescence polarization assay
[15] = molecular target: Fibroblast growth factor receptor 1 (Homo sapiens, UniProt P11362); test: Inhibition of FGFR1
[16] = Cytotoxicity against human NCI-H1781 cells expressing HER-2 G776insV_G/C after 72 hrs by SRB assay; type: functional, cell-based; details: NCI-H1781, 72 h; outline: as §1
[17] = Half life in dog liver microsomes at 5 uM; details: liver microsomes
Focal adhesion kinase 1 = Focal adhesion kinase 1 (Homo sapiens, UniProt Q05397); test: Inhibition of FAK
[18] = molecular target: Serine/threonine-protein kinase pim-1 (Homo sapiens, UniProt P11309); test: Inhibition of PIM1
[19] = molecular target: Platelet-derived growth factor receptor beta (Homo sapiens, UniProt P09619); test: Inhibition of PDGFRbeta
[20] = molecular target: Hepatocyte growth factor receptor (Homo sapiens, UniProt P08581); test: Inhibition of MET
[21] = molecular target: Insulin-like growth factor 1 receptor (Homo sapiens, UniProt P08069); test: Inhibition of IGF-1R
[22] = Cytotoxicity against human JIMT1 cells expressing low HER-2 after 72 hrs by SRB assay; type: functional, cell-based; details: JIMT-1, 72 h; outline: as §1
[23] = Half life in rat liver microsomes at 5 uM; details: liver microsomes
[24] = Half life in human liver microsomes at 5 uM; details: liver microsomes
MDA-MB-361 = test: Cytotoxicity against ER activated human MDA-MB-361 cells expressing Her-2, Src and PIK3CA mutant after 72 hrs by SRB assay; type: functional, cell-based; details: MDA-MB-361, 72 h; outline: as §1
[25] = Half life in mouse liver microsomes at 5 uM; details: liver microsomes
Aurora kinase A = Aurora kinase A (Homo sapiens, UniProt O14965); test: Inhibition of Aurora A
NCI-N87 = test: Cytotoxicity against human NCI-N87 cells expressing HER-2 after 72 hrs by SRB assay; type: functional, cell-based; details: NCI-N87, 72 h; outline: as §1
NCI-H1975 = test: Cytotoxicity against human NCI-H1975 cells expressing EGFR L858R/T790M mutant after 72 hrs by SRB assay; type: functional, cell-based; details: NCI-H1975, 72 h
Outline: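 NCI-N87, NCI-H1781 and NCI-H1975 grown in RPMI with 1 mM sodium pyruvate under 5% CO2. JIMT-1 grown in DMEM (4.5 g/L glucose) under 5% CO2. All media contained 10% FBS and 1% penicillin-streptomycin, 37 °C. Growth inhibition/GI50 read-out was run per a cited earlier protocol.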

Chain of Mast/stem cell growth factor receptor Kit (P10721 whole entry): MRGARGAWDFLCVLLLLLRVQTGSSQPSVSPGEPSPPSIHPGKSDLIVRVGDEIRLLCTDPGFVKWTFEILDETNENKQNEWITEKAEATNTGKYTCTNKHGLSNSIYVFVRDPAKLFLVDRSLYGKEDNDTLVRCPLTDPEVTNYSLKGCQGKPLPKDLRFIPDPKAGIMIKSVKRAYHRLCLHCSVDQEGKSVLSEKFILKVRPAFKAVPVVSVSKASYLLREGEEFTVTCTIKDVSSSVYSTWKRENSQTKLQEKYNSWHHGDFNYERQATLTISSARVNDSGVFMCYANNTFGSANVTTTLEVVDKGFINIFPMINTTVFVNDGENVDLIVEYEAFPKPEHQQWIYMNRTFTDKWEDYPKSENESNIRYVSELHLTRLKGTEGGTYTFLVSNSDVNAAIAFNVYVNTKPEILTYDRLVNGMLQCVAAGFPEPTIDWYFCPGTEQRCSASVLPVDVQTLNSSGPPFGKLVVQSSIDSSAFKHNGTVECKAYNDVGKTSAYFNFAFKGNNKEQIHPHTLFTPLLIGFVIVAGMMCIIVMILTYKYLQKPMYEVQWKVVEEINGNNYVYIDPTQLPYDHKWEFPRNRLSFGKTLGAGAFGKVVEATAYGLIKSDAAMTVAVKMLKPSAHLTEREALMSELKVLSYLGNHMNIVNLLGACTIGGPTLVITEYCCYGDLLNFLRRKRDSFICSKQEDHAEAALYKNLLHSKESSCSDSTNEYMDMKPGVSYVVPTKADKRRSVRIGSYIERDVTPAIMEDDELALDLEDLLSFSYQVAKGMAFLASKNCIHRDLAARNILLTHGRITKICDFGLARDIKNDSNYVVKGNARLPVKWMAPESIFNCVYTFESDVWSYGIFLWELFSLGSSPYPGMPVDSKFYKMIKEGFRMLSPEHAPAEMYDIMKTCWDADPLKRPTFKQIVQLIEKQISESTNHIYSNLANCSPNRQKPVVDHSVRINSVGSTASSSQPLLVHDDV
Chain of Hepatocyte growth factor receptor (P08581 whole entry): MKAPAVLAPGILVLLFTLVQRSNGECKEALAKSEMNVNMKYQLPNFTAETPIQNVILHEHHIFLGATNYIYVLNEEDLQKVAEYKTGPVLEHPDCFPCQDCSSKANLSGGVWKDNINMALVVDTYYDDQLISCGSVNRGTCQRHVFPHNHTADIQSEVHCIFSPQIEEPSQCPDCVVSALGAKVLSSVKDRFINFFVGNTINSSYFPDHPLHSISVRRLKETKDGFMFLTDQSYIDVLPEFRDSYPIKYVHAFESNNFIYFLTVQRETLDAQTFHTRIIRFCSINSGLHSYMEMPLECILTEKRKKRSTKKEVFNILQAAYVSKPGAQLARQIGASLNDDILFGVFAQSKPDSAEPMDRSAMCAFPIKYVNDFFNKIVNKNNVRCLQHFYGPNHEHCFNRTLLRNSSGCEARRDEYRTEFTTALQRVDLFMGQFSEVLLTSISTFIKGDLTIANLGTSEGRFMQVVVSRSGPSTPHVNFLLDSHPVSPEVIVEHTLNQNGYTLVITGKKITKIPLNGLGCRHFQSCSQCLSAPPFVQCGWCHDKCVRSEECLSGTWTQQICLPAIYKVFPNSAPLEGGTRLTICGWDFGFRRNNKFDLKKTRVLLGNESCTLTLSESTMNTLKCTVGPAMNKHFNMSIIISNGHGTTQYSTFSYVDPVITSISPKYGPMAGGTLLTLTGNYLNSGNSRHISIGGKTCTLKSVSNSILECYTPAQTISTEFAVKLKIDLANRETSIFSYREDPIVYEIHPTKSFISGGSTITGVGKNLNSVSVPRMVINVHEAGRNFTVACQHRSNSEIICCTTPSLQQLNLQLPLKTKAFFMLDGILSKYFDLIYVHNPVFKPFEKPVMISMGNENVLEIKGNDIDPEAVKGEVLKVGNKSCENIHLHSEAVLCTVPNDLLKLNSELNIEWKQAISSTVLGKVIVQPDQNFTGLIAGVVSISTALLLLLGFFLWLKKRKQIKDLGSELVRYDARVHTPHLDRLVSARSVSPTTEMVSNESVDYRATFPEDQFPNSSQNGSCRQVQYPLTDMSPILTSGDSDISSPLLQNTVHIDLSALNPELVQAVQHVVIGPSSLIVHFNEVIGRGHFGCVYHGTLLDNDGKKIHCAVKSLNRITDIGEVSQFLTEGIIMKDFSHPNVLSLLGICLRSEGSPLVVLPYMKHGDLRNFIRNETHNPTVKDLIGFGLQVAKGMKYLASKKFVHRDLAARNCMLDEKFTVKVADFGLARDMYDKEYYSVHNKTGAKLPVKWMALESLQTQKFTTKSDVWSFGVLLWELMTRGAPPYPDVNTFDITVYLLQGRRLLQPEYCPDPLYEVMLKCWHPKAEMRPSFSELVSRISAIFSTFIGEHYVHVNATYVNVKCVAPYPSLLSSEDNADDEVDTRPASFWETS
Chain of Fibroblast growth factor receptor 1 (P11362 whole entry): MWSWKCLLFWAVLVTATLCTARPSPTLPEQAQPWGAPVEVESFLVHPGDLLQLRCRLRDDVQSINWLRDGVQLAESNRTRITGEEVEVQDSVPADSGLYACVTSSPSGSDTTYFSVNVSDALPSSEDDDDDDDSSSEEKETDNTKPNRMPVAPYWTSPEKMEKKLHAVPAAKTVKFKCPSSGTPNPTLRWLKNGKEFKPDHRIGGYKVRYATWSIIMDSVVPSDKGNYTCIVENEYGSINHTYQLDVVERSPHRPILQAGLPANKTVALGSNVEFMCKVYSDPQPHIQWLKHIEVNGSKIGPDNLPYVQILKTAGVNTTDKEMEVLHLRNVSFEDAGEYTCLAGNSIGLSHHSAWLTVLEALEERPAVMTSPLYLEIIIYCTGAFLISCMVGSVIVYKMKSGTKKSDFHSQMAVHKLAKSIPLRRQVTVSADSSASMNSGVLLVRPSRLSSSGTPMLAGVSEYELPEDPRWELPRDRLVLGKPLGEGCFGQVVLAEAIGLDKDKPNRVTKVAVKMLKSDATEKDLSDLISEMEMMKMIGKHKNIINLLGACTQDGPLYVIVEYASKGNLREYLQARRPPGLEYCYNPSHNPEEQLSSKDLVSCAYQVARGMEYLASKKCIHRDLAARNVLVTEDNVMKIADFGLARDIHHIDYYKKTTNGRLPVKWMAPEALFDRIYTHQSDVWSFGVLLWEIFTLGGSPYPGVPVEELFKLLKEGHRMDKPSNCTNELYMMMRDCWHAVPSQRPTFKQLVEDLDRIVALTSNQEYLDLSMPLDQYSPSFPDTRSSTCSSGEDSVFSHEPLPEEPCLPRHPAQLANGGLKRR
Chain of Serine/threonine-protein kinase pim-1 (P11309 whole entry): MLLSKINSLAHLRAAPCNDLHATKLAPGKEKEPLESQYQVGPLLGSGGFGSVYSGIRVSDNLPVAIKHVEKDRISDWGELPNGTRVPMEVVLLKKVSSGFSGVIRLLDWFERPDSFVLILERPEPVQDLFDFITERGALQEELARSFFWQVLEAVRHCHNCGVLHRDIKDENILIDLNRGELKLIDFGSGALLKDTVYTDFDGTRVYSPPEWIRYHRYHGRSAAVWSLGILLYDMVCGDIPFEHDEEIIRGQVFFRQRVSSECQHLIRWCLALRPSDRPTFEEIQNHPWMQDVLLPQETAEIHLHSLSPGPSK
Chain of Receptor tyrosine-protein kinase erbB-4 (Q15303 whole entry): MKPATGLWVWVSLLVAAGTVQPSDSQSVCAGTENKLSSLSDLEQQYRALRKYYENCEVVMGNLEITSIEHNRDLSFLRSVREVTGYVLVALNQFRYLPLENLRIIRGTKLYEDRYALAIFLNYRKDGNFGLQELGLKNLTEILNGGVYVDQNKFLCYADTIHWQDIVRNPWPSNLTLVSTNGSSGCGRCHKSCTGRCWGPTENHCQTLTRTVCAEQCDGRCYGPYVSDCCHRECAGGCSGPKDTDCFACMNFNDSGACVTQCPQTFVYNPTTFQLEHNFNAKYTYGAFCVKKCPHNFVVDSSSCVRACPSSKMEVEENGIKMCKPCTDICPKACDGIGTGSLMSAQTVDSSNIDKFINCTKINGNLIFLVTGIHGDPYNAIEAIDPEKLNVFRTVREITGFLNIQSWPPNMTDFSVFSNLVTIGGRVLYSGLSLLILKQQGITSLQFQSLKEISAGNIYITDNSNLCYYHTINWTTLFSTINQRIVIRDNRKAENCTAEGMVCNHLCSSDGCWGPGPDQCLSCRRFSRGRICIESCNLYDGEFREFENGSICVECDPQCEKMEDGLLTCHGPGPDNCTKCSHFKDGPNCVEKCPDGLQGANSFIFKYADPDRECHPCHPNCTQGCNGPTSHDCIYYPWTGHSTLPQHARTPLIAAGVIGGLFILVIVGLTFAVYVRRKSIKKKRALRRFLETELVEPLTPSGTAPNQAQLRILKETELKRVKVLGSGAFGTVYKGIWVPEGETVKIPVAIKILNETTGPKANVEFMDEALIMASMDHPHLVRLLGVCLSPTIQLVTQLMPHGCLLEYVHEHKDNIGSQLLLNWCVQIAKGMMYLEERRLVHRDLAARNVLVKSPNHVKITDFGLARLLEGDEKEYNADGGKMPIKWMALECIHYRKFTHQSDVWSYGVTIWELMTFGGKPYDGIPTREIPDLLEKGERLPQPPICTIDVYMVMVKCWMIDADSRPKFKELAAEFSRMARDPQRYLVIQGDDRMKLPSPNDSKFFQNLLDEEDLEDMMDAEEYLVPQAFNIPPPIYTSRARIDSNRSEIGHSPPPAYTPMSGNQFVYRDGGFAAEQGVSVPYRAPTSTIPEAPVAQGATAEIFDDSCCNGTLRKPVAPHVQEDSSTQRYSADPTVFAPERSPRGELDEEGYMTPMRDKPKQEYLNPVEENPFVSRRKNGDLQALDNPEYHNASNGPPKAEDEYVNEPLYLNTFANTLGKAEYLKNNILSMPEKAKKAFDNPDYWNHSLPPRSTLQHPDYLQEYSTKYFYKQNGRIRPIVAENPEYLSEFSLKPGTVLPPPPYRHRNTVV

IC50 [1]: 22.4 nM
IC50 [2]: > 3000 nM
IC50 [3]: > 3000 nM
IC50 [4]: > 3000 nM
IC50 [6]: > 3000 nM
IC50 [7]: > 3000 nM
IC50 [8]: > 3000 nM
IC50 [9]: > 3000 nM
IC50 (Insulin receptor): > 3000 nM
IC50 [10]: > 3000 nM
IC50 [11]: > 3000 nM
IC50 [12]: > 3000 nM
IC50 [13]: > 3000 nM
IC50 [14]: 4 nM
IC50 [15]: > 3000 nM
half-life at 5 µM [17]: 46 min
IC50 (Focal adhesion kinase 1): > 3000 nM
IC50 [18]: > 3000 nM
IC50 [19]: > 3000 nM
IC50 [20]: > 3000 nM
IC50 [21]: > 3000 nM
half-life at 5 µM [23]: 23 min
half-life at 5 µM [24]: 25 min
half-life at 5 µM [25]: 17 min
IC50 (Aurora kinase A): > 3000 nM
SMILES: C=CC(=O)NCc1coc(-c2c(N)ncnc2Nc2ccc(OCc3ccccn3)c(Cl)c2)n1
IC50 (SK-BR-3): 0.7 nM
IC50 [5]: 1.6 nM
IC50 (MDA-MB-453): 5 nM
IC50 [16]: 22 nM
IC50 [22]: 1880 nM
IC50 (MDA-MB-361): 562 nM

SMILES: CS(=O)(=O)CCNCc1ccc(-c2ccc3ncnc(Nc4ccc(OCc5cccc(F)c5)c(Cl)c4)c3c2)o1 [LAPATINIB]
IC50 [5]: 44.4 nM
IC50 (NCI-N87): 36 nM
IC50 (MDA-MB-453): 555 nM
IC50 [16]: 3050 nM
IC50 (NCI-H1975): > 1000 nM
IC50 [22]: > 10000 nM
IC50 (MDA-MB-361): 1030 nM
